Experimental data: ChEMBL document CHEMBL4680167, “Synthesis and SARs of dopamine derivatives as potential inhibitors of influenza virus PA endonuclease” (Eur J Med Chem, 2020)

What was measured:
Influenza A virus [1] = test: Antiviral activity against Influenza A virus (A/WSN/1933(H1N1)) infected in dog MDCK cells assessed as reduction in virus-induced cytopathic effect incubated for 48 hrs by MTT assay; format: functional, organism-based
How it was run: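 MDCK cells (DMEM, 10% FBS, 37 °C, 5% CO2) were seeded overnight and infected with 100 TCID50 (MOI 3.5×10^-3) of A/WSN/33 for 1 h. Compounds were added at increasing concentrations and cells were cultured about 48 h in FBS-free medium with 0.6 µg/mL TPCK-trypsin. Read-out was MTT, formazan dissolved in DMSO, A570, with CPE checked by microscopy. Triplicates; EC50 is the concentration giving 50% cell protection.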

[2] = Cytotoxicity against dog MDCK cells assessed as reduction in cell viability incubated for 48 hrs by MTT assay; format: cell-based, Canis lupus familiaris
How it was run: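 Uninfected MDCK cells were seeded overnight, then exposed to increasing compound concentrations or 0.1% DMSO blank for 48 h. Viability was read by MTT; CC50 is the concentration killing 50% of cells.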

[3] = Selectivity index, ratio of CC50 for dog MDCK cells to EC50 for Influenza A virus (A/WSN/1933(H1N1)) infected in dog MDCK cells; format: toxicity, cell-based; conditions: read-out: Ratio CC50/EC50
[4] = (§1) Binding affinity to recombinant Influenza A virus (A/USA:Huston/AA/1945 H1N1)) N-terminal His6-tagged PA endonuclease assessed as dissociation constant by SPR analysis
How it was run: (§2)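 For SPR, compounds were printed in 5 repeats on a photo-cross-linker chip. The surface was primed with HBS-EP (10 mM HEPES pH 7.0, 150 mM NaCl, 3 mM EDTA, 0.005% P20), then with running buffer (PBS, 5% DMSO). PA_N at 10, 20, 40, 80 and 160 nM in running buffer was injected 600 s at 0.5 µL/s, followed by 360 s dissociation.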

[5] = Inhibition of recombinant Influenza A virus (A/USA:Huston/AA/1945 H1N1)) N-terminal His6-tagged PA endonuclease using 6FAM-TGGCAATATCAGCTCCACA-MGBN DNA probe as substrate by TR-FRET assay
How it was run: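 Recombinant PA_N cleavage was followed by FRET on a TaqMan-like probe: 5'-FAM, 19 nucleotides, 3'-MGBNFQ quencher, excitation 492 nm. Cleavage frees FAM fluorescence. Percentage inhibition was plotted against log compound concentration; mean ± SD of eleven independent experiments.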

Influenza A virus [6] = test: as §1; how it was run: as §2

| Structure (SMILES) | EC50 (Influenza A virus [1]) [µM] | CC50 at 48 h [2] [µM] | selectivity ratio [3] | Kd [4] [µM] | EC50 [5] [µM] | Activity (Influenza A virus [6]) |
| --- | --- | --- | --- | --- | --- | --- |
| O=C(Cc1ccc(O)c(O)c1)OCCc1ccc(O)c(O)c1 [BLAPSIN A] | > 30 | – | – | – | – | – |
| O=C(NCCc1ccc(O)c(O)c1)c1cccc(O)c1 | 13.1 | > 200 | > 15.3 | – | – | – |
| O=C1c2cc(=O)ccn2N([C@@H]2c3ccccc3SCc3c2ccc(F)c3F)[C@@H]2COCCN12 | – | – | – | 0.000208 | – | – |
| Oc1ccc(CCNC(=S)Cc2ccc(O)c(O)c2)cc1O | 7.01 | > 200 | > 45.7 | – | 1.29 | – |
| O=C(c1ccc(O)c(O)c1)N1CCc2cc(O)c(O)cc2C1 | 3.1 | 133 | 43 | – | 0.577 | – |
| O=C(NCCc1ccc(O)c(O)c1)c1ccc(O)c(O)c1 | 10.2 | 154 | 15 | – | – | – |
| O=C(CCc1ccc(O)c(O)c1)N1CCc2cc(O)c(O)cc2C1 | 18.6 | 197 | 10.6 | – | – | – |
| O=C(NCCc1ccc(O)c(O)c1)c1cc(O)c(O)c(O)c1 | > 30 | – | – | – | – | – |
| O=C(Cc1ccc(O)c(O)c1)N1CCc2cc(O)c(O)cc2C1 | 2.58 | 151 | 58.5 | 0.0942 | 0.489 | Dose-dependent effect |
| O=C(Cc1ccc(O)c(O)c1)NCCc1ccc(O)c(O)c1 | 2.46 | > 200 | > 81.3 | 0.0263 | 0.312 | Dose-dependent effect |
| O=C(NCCc1ccc(O)c(O)c1)c1ccccc1O | > 30 | – | – | – | – | – |
| O=C(O[C@@H]1Cc2c(O)cc(O)cc2O[C@@H]1c1cc(O)c(O)c(O)c1)c1cc(O)c(O)c(O)c1 [EPIGALOCATECHIN GALLATE] | 28.9 | > 200 | > 6.9 | 0.956 | 6.45 | – |
| CCC(CC)[C@H](NC(C)=O)[C@@H]1[C@H](O)[C@@H](C(=O)O)C[C@H]1NC(=N)N [PERAMIVIR ANHYDROUS] | 5.26 | > 200 | > 38 | – | – | – |
| O=C(NCCc1ccc(O)c(O)c1)c1cccc(O)c1O | > 30 | – | – | – | – | – |
| O=C(CCc1ccc(O)c(O)c1)NCCc1ccc(O)c(O)c1 | 4.94 | > 200 | > 64.8 | – | 0.842 | – |
| O=C(NCCc1ccc(O)c(O)c1)c1ccc(O)cc1 | 12.7 | > 200 | > 25.2 | – | – | – |
